# Cneo AK release = Cryptococcus neoformans cell lysis inducers, primary screen, AK release luminescence, single concentration. C. neoformans lysis, adenylate kinase release luminescence, 4 h; normalised: neutral wells 0, clomiphene wells 100. lysis activity, % at 15 µM. actives 0.2% (n = 360,000);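 active = mean lysis activity across replicates of at least 80%, whatever share of replicates individually reach that level; inactive = mean lysis activity below 80%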
#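 Assay system: C. neoformans cells. Amount: yeast cell density of 5 × 10^6 cells/mL. Technique: AK luminescence. Buffer or medium: YPD. Times: static 4 h at 37 °C with compound, 1 h detection. Dosing: single-point compound dose. Read-out: lysis from increased AK signal.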
# DENV2 CPE = inhibitors of DENV2 cytopathic effect, primary screen, cell-based, plate reader, single concentration. DENV2-infected cells, cytopathic effect rescue. CPE inhibition, % at 9.99 µM. actives 1.7% (n = 350,000). AID 651640, 2012; in the data active = CPE inhibition above about 20%, passing the limit was not always enough; inconclusive = no clear call, values can overlap the other calls; tested in BHK-21 cells;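 note: 0% = median of neutral control wells and 100% = median of positive control wells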
# E-sel inducer = E-selectin induction in HUVECs, primary screen, imaging, HUVEC, immunofluorescence imaging, single point. P16581. normalized: neutral wells 0, TNF-alpha wells 100. activation, % at 7.58 µM. actives 0.37% (n = 260,000);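 active = mean E-selectin-positive cell signal at least 10% of the positive control, reached in at least 60% of replicates, without over 20% cell loss; inconclusive = no rule given, readout overlaps actives, possibly toxicity-flagged; inactive = the rest, including those meeting only one limit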
# Target sequence (P16581 whole entry, looked up): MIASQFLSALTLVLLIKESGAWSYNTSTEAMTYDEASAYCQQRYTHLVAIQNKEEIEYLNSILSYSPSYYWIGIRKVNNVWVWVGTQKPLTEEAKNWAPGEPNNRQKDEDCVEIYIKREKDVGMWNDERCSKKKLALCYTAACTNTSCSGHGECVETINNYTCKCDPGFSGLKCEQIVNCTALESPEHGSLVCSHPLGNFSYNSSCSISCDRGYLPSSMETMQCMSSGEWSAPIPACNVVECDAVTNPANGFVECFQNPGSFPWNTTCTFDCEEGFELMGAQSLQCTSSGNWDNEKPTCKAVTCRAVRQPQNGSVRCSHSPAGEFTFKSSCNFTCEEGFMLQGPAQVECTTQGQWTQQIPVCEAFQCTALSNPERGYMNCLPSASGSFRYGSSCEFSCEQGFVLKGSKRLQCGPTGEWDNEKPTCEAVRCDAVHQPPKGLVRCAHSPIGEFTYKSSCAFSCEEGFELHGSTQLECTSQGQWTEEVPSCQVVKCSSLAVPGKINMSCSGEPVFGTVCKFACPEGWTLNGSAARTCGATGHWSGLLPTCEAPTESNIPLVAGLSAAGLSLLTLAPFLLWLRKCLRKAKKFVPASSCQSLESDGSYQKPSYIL
#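 Assay system: HUVEC, human umbilical vein endothelial cells / Amount: 3,000 HUVEC/well / Controls: TNF-alpha positive control, DMSO neutral control / Compound dosing: single concentration / Medium: EGM-2 over gelatin coat / Evaluation: percent E-selectin-positive cells / Signal: immunofluorescence imaging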
# Ecoli rRNA inh = reduced GFP signal of wild-type E. coli, primary screen, bacterial rRNA inhibitor project, GFP/RFP fluorescence, OD600, single point; actives 1.6% (n = 350,000); AID 720706, 2013; E. coli WT GFP vs humanized-ribosome RFP mutants, 24 h; stronger effect = lower value; DMSO median 0, no signal -100; GFP signal change (wild-type ribosome), % (test concentration not listed);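 active = significant combined selectivity score with lowered wild-type GFP, culture density cut under 30%, mutant RFP and density less affected; inactive = any of these conditions unmet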
# miR122 inh = miR-122 Renilla sensor signal increase in Huh7, primary screen, miR-122 inhibitor project, cell-based, single point, plate reader; Huh7 miR-122 Renilla luciferase sensor, 48 h; neutral wells = 0, positive control = 100; activation (reporter increase), % at 12.5 µM; actives 0.3% (n = 340,000);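 active = mean replicate activation score at least 90 and every replicate individually at or above 90; inconclusive = only one of the two criteria met; inactive = neither criterion met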;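 note: higher luciferase means less miR-122 activity so hits act as miR-122 inhibitors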
# The depositor's hits bear a star; ? = inconclusive; . = not tested or not shown; ! = not confirmed by another sample; [ ] = remark or other dose. Hits are enriched below; roughly 3.1% of the tested compounds scored in any of these assays.
SMILES,Cneo AK release,DENV2 CPE,E-sel inducer,Ecoli rRNA inh,miR122 inh
C/C=C/c1cnc2c(c1)C(=O)N([C@H](C)CO)C[C@@H](C)[C@@H](CN(C)C(=O)C1CCCCC1)O2,95.1*,-5.1,1.7,6.7,-3.6[16.7 µM]
O=S(=O)(c1ccccc1)N1[C@@H]2CNC[C@H]1C2c1ccc(-c2ccccc2)cc1 (stereo partly drawn),.,68.3*,-0.6,-6.4,.
COc1ccc(-c2ccc(SCC(=O)c3cccs3)nn2)cc1OC,.,-3.3,0.1,-33.7*,.
CCOC(=O)/C(=N\Nc1ccccc1)P(=O)(c1ccccc1)c1ccccc1,-2.8,8.1,-0.1,-36.8*,15.5
COc1c(Br)cc([N+](=O)[O-])c(OC)c1C(=O)NC(=O)Nc1cc(Cl)cc(Cl)c1,1.1,?,3.7,.,-5.2
Cn1nc(C(=O)N2CCC(C(N)=O)CC2)c2c1-c1ccccc1SC2,-1.1,24.5*,0.7,-9.5,5.7
C[C@@H]1CCCCO[C@@H](CN(C)S(=O)(=O)c2ccc(Cl)cc2)[C@@H](C)CN([C@H](C)CO)C(=O)c2cc(NS(C)(=O)=O)ccc2O1,-2.8,21.6*,-0.1,-0.5,18.3[16.7 µM]
CCOc1ccc(Cl)cc1S(=O)(=O)NC1CCCC1,-1.2,-7.3,-0.2,1.5,114.1*
CC1CCCCC12NC(=O)N(CC(=O)NCc1cccs1)C2=O (stereo not drawn),0.1,28.9*,-0.2,.,-0.8
COc1ccc2c3c([nH]c2c1)[C@@H](CO)N(C(=O)Nc1ccc(F)cc1)CC31CCN(Cc2cc(-c3ccccc3)on2)CC1,.,-5.4,-0.2,-5.1,.
CNC[C@H]1OCCCC[C@H](C)Oc2ccc(NC(=O)CCC(F)(F)F)cc2C(=O)N([C@@H](C)CO)C[C@H]1C,.,.,0.0,3.5,-0.8[16.7 µM]
COc1ccc(NC(=O)Nc2cccc3c2O[C@@H](CN(C)S(C)(=O)=O)[C@H](C)CN([C@@H](C)CO)C3=O)cc1,-3.7,-1.6,0.6,-0.7,-0.4[16.7 µM]
C[C@@H]1CN([C@@H](C)CO)C(=O)c2cc(NC(=O)Nc3ccc(F)cc3)ccc2O[C@@H](C)CCCCO[C@@H]1CN(C)C(=O)NC1CCCCC1,1.5,-7.4,.,-1.0,6.1[16.7 µM]
COc1ccc2c3c([nH]c2c1)[C@H](CO)N(C(=O)Nc1c(C)noc1C)CC31CCN(CC2CCCCC2)CC1,.,?,-0.4,1.8,.
COc1cc(OC)cc(C(=O)Nc2ccc(N3CCN(C(=O)c4cccs4)CC3)cc2)c1,-2.2,52.9*,2.4,-7.6,-4.4
COc1cc(/C=C/C(=O)c2ccccc2O)cc(OC)c1OC,-1.2,1.4,.,-16.9*,0.9
O=C(Nc1ccc2nc3n(c(=O)c2c1)CCCCC3)c1cc([N+](=O)[O-])ccc1F,-0.5,2.8,.,-8.9,2.3
Cc1cccc(NC(=O)c2cc(-c3ccc(C)c(C)c3O)n[nH]2)c1,-2.3,8.5,1.2,-17.0*,2.6
Cc1cc(C)c(NC(=S)N(Cc2cccnc2)Cc2ccco2)c(C)c1,-1.0,48.8*,1.4,1.1,-2.7
CCNC(=S)SCCOc1ccccc1C,5.9,3.8,0.2,-33.9*,-1.7
O=C(Nc1ccc2c(c1)[C@@H]1C[C@@H](CC(=O)N3CCCCC3)O[C@H](CO)[C@@H]1O2)c1cccnc1,46.5,-4.1,0.1,-0.9,3.4[16.7 µM]
COc1ccc(NC(=O)N(C)C[C@H]2Oc3ccc(NC(=O)Nc4ccc(C(F)(F)F)cc4)cc3CC(=O)N([C@@H](C)CO)C[C@H]2C)cc1,-56.5,-19.9,1.8,-3.8,200.8*[16.7 µM]
C[C@@H]1CCCCO[C@H](CN(C)Cc2ccc(C(F)(F)F)cc2)[C@H](C)CN([C@H](C)CO)C(=O)c2cc(NC(=O)Nc3ccccc3)ccc2O1,2.7,-0.7,0.1,2.7,-6.2[16.7 µM]
CNC[C@@H]1Oc2ccc(N)cc2CC(=O)N(C)C[C@H]1C,.,.,.,1.0,.
Cc1ccc(S(=O)(=O)NC[C@@H]2CC[C@@H]3[C@@H](CN3Cc3cc(F)ccc3F)O2)cc1,.,12.2,.,.,.
SMILES,Cneo AK release,DENV2 CPE,E-sel inducer,Ecoli rRNA inh,miR122 inh
C[C@@H]1CCCCO[C@H](CN(C)Cc2ccccc2)[C@H](C)CN([C@H](C)CO)C(=O)c2cc(NC(=O)c3ccccc3)ccc2O1,-4.4,-6.1,.,-1.9,-3.6[16.7 µM]
O=C(NCC(c1ccco1)N1CCc2ccccc21)c1c(F)cccc1F (stereo not drawn),2.4,63.5*,0.5,-9.1,-1.3
CCCc1nc2ccc(C(=O)OC)cn2c1Cc1ccccc1OC,.,0.4,0.0,1.9,.
COC(=O)c1ccc2nc(-c3ccco3)c(Cc3ccsc3)n2c1,.,68.1*,0.0,-2.1,.
COCCNc1nnc(SCC(=O)N(C)c2c(N)n(Cc3ccccc3)c(=O)[nH]c2=O)s1,-1.1,-1.3,-0.9,10.7,-6.8
C[C@H](CO)N1C[C@H](C)[C@@H](CN(C)C(=O)Nc2ccc3c(c2)OCO3)Oc2ccc(NC(=O)CCCCCC(=O)Nc3ccccc3N)cc2CC1=O,-0.7,12.7,-13.9,1.9,10.5[16.7 µM]
C[C@H]1CN([C@@H](C)CO)S(=O)(=O)c2ccc(Br)cc2O[C@@H]1CN(C)S(=O)(=O)c1ccccc1F,93.7*!,35.6*!,0.3,-12.9,67.7[16.7 µM]
CCS(=O)(=O)N1CCN(c2ccccc2F)CC1,-4.6,.,.,.,1.1
Cc1noc(C)c1S(=O)(=O)N(C)C[C@@H]1Oc2c(NC(=O)C3CCOCC3)cccc2C(=O)N([C@@H](C)CO)C[C@@H]1C,.,.,0.1,5.5,?
COCC(=O)N1CC2(CCN(C(=O)CN3CCOCC3)CC2)c2c([nH]c3cc(OC)ccc23)[C@@H]1CO,.,-2.1,-0.3,4.3,.
C[C@@H]1CN([C@H](C)CO)C(=O)c2cc(C#Cc3ccncc3)cnc2O[C@H]1CN(C)C(=O)CN(C)C,-4.1,-2.0,0.2,2.9,-9.9[16.7 µM]
CCCNC(=O)[C@@]1(c2ccc([N+](=O)[O-])cc2)CC(=O)N(CC23CC4CC(CC(C4)C2)C3)[C@@H]1c1ccc(CO)cc1I,0.9,-10.7,.,.,.
CCCNC(=O)N1CC2(C1)CN(C(=O)Nc1ccc(F)cc1)[C@H](CO)c1[nH]c3cc(OC)ccc3c12,.,23.2*,0.4,0.1,.
Cc1cc(C(=O)Nc2cccc3c2O[C@@H](CN(C)Cc2ccc(C(F)(F)F)cc2)[C@H](C)CN([C@H](C)CO)C3=O)n(C)n1,-22.6,-10.3,19.1,-9.2,127.0*[16.7 µM]
C[C@@H]1CN([C@H](C)CO)C(=O)c2cccc(NC(=O)Nc3ccc(C(F)(F)F)cc3)c2O[C@@H]1CN(C)S(=O)(=O)c1ccccc1,.,.,0.6,0.7,10.1[16.7 µM]
O=C(O)C[C@H]1C[C@H]2c3cc(NC(=O)c4ccc5c(c4)OCO5)ccc3O[C@H]2[C@H](CO)O1,1.3,8.9,0.0,3.0,-1.7[16.7 µM]

# High-throughput results as filed in PubChem BioAssay.
